Test results taken from ChEMBL document CHEMBL4385606, “3,5,7-Substituted Pyrazolo[4,3- d]pyrimidine Inhibitors of Cyclin-Dependent Kinases and Their Evaluation in Lymphoma Models” (J Med Chem, 2019).
Active and inactive are the calls of the source. The rule behind the calls is not given here.

Columns and labels:
Mus musculus [1] = test: Ex vivo antitumor activity against human UPF1H cells xenografted NSG mouse assessed as effect on BCL2 expression at 5 to 10 mg/kg, iv measured after 24 hrs by immunoblotting analysis; type: functional, organism-based
Method in brief: (§1)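 Female NSG mice, 8-12 weeks old, implanted s.c. with lymphoma cells. Once tumors were palpable, mice received a single tail-vein i.v. dose (5 or 10 mg/kg) of compound dissolved in PBS. Mice were euthanized 24 h later. Tumors were excised, filtered through 45 µm nylon mesh and lysed, then proteins were analysed by immunoblotting.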

[2] = target: Serine/threonine-protein kinase Chk2 (Homo sapiens, UniProt O96017); test: Inhibition of CHK2 (unknown origin)
Homo sapiens [3] = species on record: Homo sapiens; test: Induction of apoptosis in human Mino cells assessed as reduction in MCL1 expression at 1.5 to 12.5 nM after 24 hrs by immunoblotting analysis; type: functional, cell-based
Method in brief: (§2)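 Lymphoma cell lines were cultured as the providers instruct and exposed to compound at several doses or for several times. Lysates were run on SDS-PAGE and blotted to nitrocellulose. Blots were blocked, incubated overnight with primary antibodies diluted in PBS with 5% milk and 0.1% Tween 20, then with peroxidase-conjugated secondaries, and detected by chemiluminescence on a CCD camera.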

[4] = Antiproliferative activity against human UPF7U cells assessed as growth inhibition measured after 72 hrs by calcein AM dye-based fluorescence assay; type: functional, cell-based
Method in brief: (§3)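 Cells exposed in triplicate to six concentrations for 72 h; calcein AM added for 1 h, live-cell fluorescence read at 485/538 nm (ex/em). GI50 taken from dose-response curves.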

[5] = target: Cyclin-dependent kinase 4/cyclin D1 (Homo sapiens, UniProt P11802); test: Inhibition of recombinant human N-terminal GST-fused CDK4 (S4 to E303 residues)/cyclin D1 (Q4 to I295 residues) expressed in baculovirus infected Sf9 insect cells using RPPTLSPIPHIPR as substrate measured in presence of [gamma-33P]ATP
Method in brief: (§4)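 CDK/cyclin complexes tested in triplicate at minimum; IC50 values reported from those replicate determinations.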

Homo sapiens [6] = species on record: Homo sapiens; test: Induction of apoptosis in human Mino cells assessed as induction of PARP1 cleavage at 1.5 to 12.5 nM after 24 hrs by immunoblotting analysis; type: functional, cell-based; method in brief: as §2
[7] = Antiproliferative activity against human HBL1 cells assessed as growth inhibition measured after 72 hrs by calcein AM dye-based fluorescence assay; type: functional, cell-based; conditions: HBL1, 72 h; method in brief: as §3
K562 = test: Antiproliferative activity against human K562 cells assessed as growth inhibition measured after 72 hrs by calcein AM dye-based fluorescence assay; type: functional, cell-based; conditions: K562, 72 h; method in brief: as §3
Mus musculus [8] = test: Ex vivo antitumor activity against patient derived VFN-M1 cells xenografted NSG mouse assessed as effect on BCL2 expression at 10 mg/kg, iv measured after 24 hrs by immunoblotting analysis; type: functional, organism-based; method in brief: as §1
G-361 = test: Antiproliferative activity against human G361 cells assessed as growth inhibition measured after 72 hrs by calcein AM dye-based fluorescence assay; type: functional, cell-based; conditions: G-361, 72 h; method in brief: as §3
[9] = target: Cyclin-dependent kinase 9 (Homo sapiens) (UniProt P50750); test: Inhibition of CDK9 in human Mino cells assessed as decrease in phosphorylation of RNA polymerase 2 C-terminal domain at Ser 5 residue at 12.5 nM by immunoblotting analysis; type: cell-based; conditions: TDE = time-dependent effect
Method in brief: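 MINO lymphoma cells exposed to 12.5 nM for up to 24 h (time course). Lysates separated by SDS-PAGE, transferred to nitrocellulose, probed overnight with specific primary antibodies diluted in PBS with 5% milk and 0.1% Tween 20, then peroxidase-conjugated secondaries; chemiluminescence imaged with a CCD camera.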

Homo sapiens [10] = species on record: Homo sapiens; test: Induction of apoptosis in human Mino cells assessed as caspase 3 activation at 1.5 to 12.5 nM after 24 hrs by immunoblotting analysis; type: functional, cell-based; method in brief: as §2
Mus musculus [11] = test: Ex vivo antitumor activity against human Mino cells xenografted NSG mouse decrease in phosphorylation of RNA polymerase 2 C-terminal domain at Ser 2 residue at 5 to 10 mg/kg, iv measured after 24 hrs by immunoblotting analysis; type: functional, organism-based; method in brief: as §1
[12] = Antiproliferative activity against human OCI-Ly2 cells assessed as growth inhibition measured after 72 hrs by calcein AM dye-based fluorescence assay; type: functional, cell-based; method in brief: as §3
Z-138 = test: Antiproliferative activity against human Z138 cells assessed as growth inhibition measured after 72 hrs by calcein AM dye-based fluorescence assay; type: functional, cell-based; conditions: Z-138, 72 h; method in brief: as §3
SU-DHL10 = test: Antiproliferative activity against human SUDHL10 cells assessed as growth inhibition measured after 72 hrs by calcein AM dye-based fluorescence assay; type: functional, cell-based; conditions: SU-DHL10, 72 h; method in brief: as §3
Mus musculus [13] = test: Ex vivo antitumor activity against patient derived VFN-M1 cells xenografted NSG mouse assessed as down regulation of XIAP expression at 10 mg/kg, iv measured after 24 hrs by immunoblotting analysis; type: functional, organism-based; method in brief: as §1
Maver1 = test: Antitumor activity against human Maver1 cells xenografted in NSG mouse assessed as inhibition of tumor growth at 9 mg/kg measured on day 13 by caliper method; type: functional, organism-based
Method in brief: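 MAVER-1 cells implanted s.c. in NSG mice. Groups: vehicle n=6, 9 mg/kg n=8, venetoclax 20 mg/kg n=8, combination n=10. Tumors measured daily by caliper in two perpendicular dimensions. Mean volumes ±SD tracked from therapy start (day 1).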

[14] = system: Panel NCI-60 (60 carcinoma cell lines); test: Antiproliferative activity against human NCI60 cells after 48 hrs by sulforhodamine B assay; type: functional
Mus musculus [15] = test: Ex vivo antitumor activity against human Mino cells xenografted NSG mouse assessed as effect on BCL-2 expression at 5 to 10 mg/kg, iv measured after 24 hrs by immunoblotting analysis; type: functional, organism-based
Method in brief: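 NSG mice bearing palpable s.c. tumors received a single i.v. dose (5 or 10 mg/kg) and were euthanized after 24 h. Excised tumors were filtered through 45 µm nylon mesh, lysed and run on SDS-PAGE, transferred to nitrocellulose, probed overnight with primary antibodies in PBS with 5% milk and 0.1% Tween 20, then peroxidase secondaries, with chemiluminescent detection.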

TMD8 = test: Antiproliferative activity against human TMD8 cells assessed as growth inhibition measured after 72 hrs by calcein AM dye-based fluorescence assay; type: functional, cell-based; conditions: TMD8, 72 h; method in brief: as §3
[16] = target: Cyclin-dependent kinase 1/cyclin B1 (Homo sapiens, UniProt P06493); test: Inhibition of His-tagged CDK1/Cyclin-B1 (unknown origin) expressed in baculovirus infected Sf9 insect cells using histone H1 as substrate measured in presence of [gamma-33P]ATP; method in brief: as §4
Homo sapiens [17] = species on record: Homo sapiens; test: Induction of apoptosis in human Mino cells assessed as induction of PARP1 cleavage at 12.5 nM after 2 to 24 hrs by immunoblotting analysis; type: functional, cell-based; method in brief: as §2

Sequence of Cyclin-dependent kinase 9 (Homo sapiens) (P50750 whole entry, the tested form may be a part): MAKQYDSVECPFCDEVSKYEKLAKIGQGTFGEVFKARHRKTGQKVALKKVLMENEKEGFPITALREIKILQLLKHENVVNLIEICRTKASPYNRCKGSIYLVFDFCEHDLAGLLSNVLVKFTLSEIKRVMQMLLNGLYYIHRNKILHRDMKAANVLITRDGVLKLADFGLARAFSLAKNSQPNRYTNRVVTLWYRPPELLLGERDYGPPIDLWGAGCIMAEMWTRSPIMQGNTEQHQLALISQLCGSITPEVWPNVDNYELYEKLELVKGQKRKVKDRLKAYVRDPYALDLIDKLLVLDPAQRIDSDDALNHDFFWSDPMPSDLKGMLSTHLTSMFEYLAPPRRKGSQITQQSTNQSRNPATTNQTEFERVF
Sequence of Cyclin-dependent kinase 1/cyclin B1 (P06493 whole entry): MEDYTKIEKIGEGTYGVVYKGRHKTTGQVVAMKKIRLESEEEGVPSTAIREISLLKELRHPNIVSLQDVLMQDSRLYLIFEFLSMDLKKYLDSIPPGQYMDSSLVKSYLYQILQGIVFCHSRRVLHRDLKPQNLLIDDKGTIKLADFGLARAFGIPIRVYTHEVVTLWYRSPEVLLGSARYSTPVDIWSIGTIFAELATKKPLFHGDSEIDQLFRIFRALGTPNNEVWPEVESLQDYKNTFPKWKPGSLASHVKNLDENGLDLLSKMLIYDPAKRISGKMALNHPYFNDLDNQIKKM
Sequence of Cyclin-dependent kinase 1/cyclin B1 (P14635 whole entry, further chain): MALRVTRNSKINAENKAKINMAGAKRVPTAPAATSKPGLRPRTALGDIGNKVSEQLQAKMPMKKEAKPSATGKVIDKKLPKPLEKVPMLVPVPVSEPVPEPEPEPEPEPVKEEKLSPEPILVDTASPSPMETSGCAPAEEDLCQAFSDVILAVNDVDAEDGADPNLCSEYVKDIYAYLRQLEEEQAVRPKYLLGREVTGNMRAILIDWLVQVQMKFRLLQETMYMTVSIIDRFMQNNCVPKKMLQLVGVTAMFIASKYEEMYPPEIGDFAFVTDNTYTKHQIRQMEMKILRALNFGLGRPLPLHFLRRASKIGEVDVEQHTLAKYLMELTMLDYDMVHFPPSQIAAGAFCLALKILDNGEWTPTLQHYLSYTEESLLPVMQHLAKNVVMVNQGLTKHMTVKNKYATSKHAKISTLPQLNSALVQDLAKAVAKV
Sequence of Cyclin-dependent kinase 4/cyclin D1 (P11802 whole entry, the tested form may be a part): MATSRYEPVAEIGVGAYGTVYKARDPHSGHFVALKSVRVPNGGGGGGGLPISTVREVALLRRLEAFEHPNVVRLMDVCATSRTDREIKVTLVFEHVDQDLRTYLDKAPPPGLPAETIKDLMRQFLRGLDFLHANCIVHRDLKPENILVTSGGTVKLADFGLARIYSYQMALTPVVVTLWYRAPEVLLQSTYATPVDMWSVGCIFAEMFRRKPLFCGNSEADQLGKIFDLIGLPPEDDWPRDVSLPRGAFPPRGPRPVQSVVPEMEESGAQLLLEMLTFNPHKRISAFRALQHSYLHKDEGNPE
Sequence of Cyclin-dependent kinase 4/cyclin D1 (P24385 whole entry, further chain, the tested form may be a part): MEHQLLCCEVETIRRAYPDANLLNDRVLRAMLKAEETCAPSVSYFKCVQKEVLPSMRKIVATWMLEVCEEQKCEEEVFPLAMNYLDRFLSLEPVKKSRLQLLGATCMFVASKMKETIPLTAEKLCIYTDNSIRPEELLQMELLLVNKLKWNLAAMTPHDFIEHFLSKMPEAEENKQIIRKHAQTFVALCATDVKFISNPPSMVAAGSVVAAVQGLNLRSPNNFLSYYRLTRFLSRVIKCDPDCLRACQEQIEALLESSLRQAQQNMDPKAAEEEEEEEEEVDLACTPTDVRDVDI
Sequence of Serine/threonine-protein kinase Chk2 (O96017 whole entry): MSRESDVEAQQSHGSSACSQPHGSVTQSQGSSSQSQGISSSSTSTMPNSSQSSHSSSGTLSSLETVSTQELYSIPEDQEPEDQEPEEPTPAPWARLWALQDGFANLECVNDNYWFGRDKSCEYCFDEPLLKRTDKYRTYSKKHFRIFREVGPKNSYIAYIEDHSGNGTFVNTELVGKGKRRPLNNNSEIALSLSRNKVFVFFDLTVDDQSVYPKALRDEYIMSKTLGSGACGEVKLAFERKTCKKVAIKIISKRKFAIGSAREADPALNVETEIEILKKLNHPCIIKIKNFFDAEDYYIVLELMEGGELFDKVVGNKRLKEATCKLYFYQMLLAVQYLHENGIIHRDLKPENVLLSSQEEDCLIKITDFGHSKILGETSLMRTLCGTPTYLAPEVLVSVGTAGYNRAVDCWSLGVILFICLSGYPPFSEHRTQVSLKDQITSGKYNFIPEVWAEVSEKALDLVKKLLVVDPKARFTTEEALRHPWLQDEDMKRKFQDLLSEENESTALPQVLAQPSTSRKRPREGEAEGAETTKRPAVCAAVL

CC(C)c1n[nH]c2c(NCc3ccc(-c4ccccn4)cc3)nc(SCCN)nc12
Activity (Mus musculus [1]): inactive
IC50 [2]: 0.525 µM
Activity (Homo sapiens [3]): Active
GI50 [4]: 0.012 µM
IC50 [4]: 0.012 µM
IC50 [5]: 0.603 µM
Activity (Homo sapiens [6]): Active
GI50 [7]: 0.01 µM
IC50 [7]: 0.01 µM
GI50 (K562): 0.036 µM
IC50 (K562): 0.036 µM
Activity (Mus musculus [8]): inactive
GI50 (G-361): 0.036 µM
IC50 (G-361): 0.036 µM
inhibition [9]: Tde
Activity (Homo sapiens [10]): Active
Activity (Mus musculus [11]): Active
GI50 [12]: 0.023 µM
IC50 [12]: 0.023 µM
GI50 (Z-138): 0.013 µM
IC50 (Z-138): 0.013 µM
GI50 (SU-DHL10): 0.017 µM
IC50 (SU-DHL10): 0.017 µM
Activity (Mus musculus [13]): Active
TGI (Maver1): Active
GI50 [14]: 0.023 µM
Activity (Mus musculus [15]): inactive
GI50 (TMD8): 0.012 µM
IC50 (TMD8): 0.012 µM
IC50 [16]: 0.09 µM
Activity (Homo sapiens [17]): Active
